The target of experiment [1] is T1, Neuropeptide Y receptor type 4 (Homo sapiens, UniProt P50391). The experiment is described as follows: Allosteric antagonist activity at […]-tagged human NPY4R expressed in COS7 cells co-expressing Gqi5-alpha assessed as inhibition of PP-induced Ca2+ flux by Fluo-2 AM dye based fluorescent assay. Format: functional, cell-based. The following applies: filed as allosteric antagonist. (In general: Calcium flux is commonly read through the fluorescence of an indicator in the cells.)
T1 sequence (P50391 whole entry): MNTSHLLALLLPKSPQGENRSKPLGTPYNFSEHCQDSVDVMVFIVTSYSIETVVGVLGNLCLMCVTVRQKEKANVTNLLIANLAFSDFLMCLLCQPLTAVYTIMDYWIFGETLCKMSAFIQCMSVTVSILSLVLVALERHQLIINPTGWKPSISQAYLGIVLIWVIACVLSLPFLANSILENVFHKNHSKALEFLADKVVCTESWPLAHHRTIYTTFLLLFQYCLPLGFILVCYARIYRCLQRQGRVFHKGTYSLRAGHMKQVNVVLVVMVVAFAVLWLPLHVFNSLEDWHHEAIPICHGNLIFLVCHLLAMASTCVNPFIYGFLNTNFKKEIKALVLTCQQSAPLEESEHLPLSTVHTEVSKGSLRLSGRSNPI

The target of experiment [2] is T1, Neuropeptide Y receptor type 4. The experiment is described as follows: Allosteric antagonist activity at […]-tagged human NPY4R expressed in COS7 cells co-expressing Gqi5-alpha assessed as inhibition of PP-induced Ca2+ flux by Fluo-2 AM dye based fluorescent assay relative to control. Format: functional, cell-based. As to conditions: read-out: IC50.
Experiment [3] shares this target. The experiment is described as follows: Allosteric antagonist activity at […]-tagged human NPY4R expressed in COS7 cells co-expressing Gqi5-alpha assessed as inhibition of PP-induced inositol phosphate accumulation by IP-one assay. The following applies: filed as allosteric antagonist. Format: functional, cell-based. The procedure, abridged:
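IP-One Gq HTRF assay in COS7 cells stably expressing Y4R-eYFP and Δ6Gαqi4myr, 8000 cells/well seeded overnight. Compound or DMSO added, then PP stimulation in HBSS + 20 mM LiCl for 1 h at 37 °C. Cells lysed with kit antibody reagents. Emission read at 665 and 620 nm.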

The target of experiment [4] is T2, Neuropeptide Y receptor type 5 (Mus musculus) (UniProt O70342).
T2 sequence (whole entry): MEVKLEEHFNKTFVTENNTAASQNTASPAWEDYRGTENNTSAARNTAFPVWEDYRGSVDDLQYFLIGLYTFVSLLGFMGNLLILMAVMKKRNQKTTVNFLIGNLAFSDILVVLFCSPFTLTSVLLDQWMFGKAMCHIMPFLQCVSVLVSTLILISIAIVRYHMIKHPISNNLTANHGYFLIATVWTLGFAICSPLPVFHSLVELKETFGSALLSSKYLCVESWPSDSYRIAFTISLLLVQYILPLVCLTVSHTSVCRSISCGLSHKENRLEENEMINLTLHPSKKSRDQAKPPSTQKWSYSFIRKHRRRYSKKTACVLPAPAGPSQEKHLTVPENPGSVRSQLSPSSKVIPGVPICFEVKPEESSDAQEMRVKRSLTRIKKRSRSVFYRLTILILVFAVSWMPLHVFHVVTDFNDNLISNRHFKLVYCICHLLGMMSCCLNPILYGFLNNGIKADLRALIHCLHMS
The experiment is described as follows: Allosteric antagonist activity at NPY5R in mouse descending colon mucosa assessed as reduction in rPP-induced ion transport at 30 uM by electrophysiology. Put shortly: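 Mouse descending colon mucosae (0.14 cm² exposed) in Ussing chambers, Krebs−Henseleit both sides, oxygenated, 37 °C, voltage-clamped at 0 mV. After stable basal Isc (20 min), DMSO (0.3%) or antagonist 300 nM–30 μM added basolaterally, then VIP 10 nM (10−15 min), then rPP 30 nM to lower Isc, then PYY 10 nM 15 min later. Isc changes pooled, mean ± SEM, N = 5.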

Experiment [5] deals with COS7. Description: Allosteric antagonist activity at human NPY4R Y1.39 position mutant expressed in COS7 cells co-expressing Gqi5-alpha assessed as inhibition of PP-induced Ca2+ flux by Fluo-2 AM dye based fluorescent assay. In kind it is cell-based. The following applies: dose 15.0 µM. The procedure, abridged:
(§1)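 COS7 cells transiently cotransfected overnight with 3 μg receptor-eYFP variant plasmid and 1 μg Δ6Gαqi4myr, reseeded next day. Fluo2-AM (2.4 μM) Ca²⁺ assay in HBSS/HEPES/probenecid pH 7.4. Compound concentration series added after 20 s baseline, PP at EC80 added 110 s later. Responses as x-fold over basal, normalized to 1 μM PP. N ≥ 3.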

In experiment [6] the test system is COS7. Description: Allosteric antagonist activity at human NPY4R Q2.58 position mutant expressed in COS7 cells co-expressing Gqi5-alpha assessed as inhibition of PP-induced Ca2+ flux by Fluo-2 AM dye based fluorescent assay. Format: cell-based. Put shortly: as §1
Experiment [7] has as its system COS7. The experiment is described as follows: Allosteric antagonist activity at human NPY4R T2.61 position mutant expressed in COS7 cells co-expressing Gqi5-alpha assessed as inhibition of PP-induced Ca2+ flux by Fluo-2 AM dye based fluorescent assay. Format: cell-based. The procedure, abridged: as §1
Experiment [8] deals with COS7. Description: Allosteric antagonist activity at human NPY4R Y2.64 position mutant expressed in COS7 cells co-expressing Gqi5-alpha assessed as inhibition of PP-induced Ca2+ flux by Fluo-2 AM dye based fluorescent assay. In kind it is cell-based. The procedure, abridged: as §1
The test system of experiment [9] is COS7. The experiment is described as follows: Allosteric antagonist activity at human NPY4R W2.70 position mutant expressed in COS7 cells co-expressing Gqi5-alpha assessed as inhibition of PP-induced Ca2+ flux by Fluo-2 AM dye based fluorescent assay. In kind it is cell-based. Put shortly: as §1
In experiment [10] the test system is COS7. The experiment is described as follows: Allosteric antagonist activity at human NPY4R S3.28 position mutant expressed in COS7 cells co-expressing Gqi5-alpha assessed as inhibition of PP-induced Ca2+ flux by Fluo-2 AM dye based fluorescent assay. Format: cell-based. Put shortly: as §1
Experiment [11] has as its system COS7. The experiment is described as follows: Allosteric antagonist activity at human NPY4R A3.29 position mutant expressed in COS7 cells co-expressing Gqi5-alpha assessed as inhibition of PP-induced Ca2+ flux by Fluo-2 AM dye based fluorescent assay. Format: cell-based. The procedure, abridged:
as §1

For experiment [12], the system named is COS7. The experiment is described as follows: Allosteric antagonist activity at human NPY4R Q3.32 position mutant expressed in COS7 cells co-expressing Gqi5-alpha assessed as inhibition of PP-induced Ca2+ flux by Fluo-2 AM dye based fluorescent assay. Format: cell-based. Put shortly:
as §1

Experiment [13] has as its system COS7. Description: Allosteric antagonist activity at human NPY4R F4.60 position mutant expressed in COS7 cells co-expressing Gqi5-alpha assessed as inhibition of PP-induced Ca2+ flux by Fluo-2 AM dye based fluorescent assay. Format: cell-based. Put shortly:
as §1

Experiment [14] concerns COS7. Description: Allosteric antagonist activity at human NPY4R F7.35 position mutant expressed in COS7 cells co-expressing Gqi5-alpha assessed as inhibition of PP-induced Ca2+ flux by Fluo-2 AM dye based fluorescent assay. Format: cell-based. The procedure, abridged: as §1
The test system of experiment [15] is COS7. The experiment is described as follows: Allosteric antagonist activity at human NPY4R L7.36 position mutant expressed in COS7 cells co-expressing Gqi5-alpha assessed as inhibition of PP-induced Ca2+ flux by Fluo-2 AM dye based fluorescent assay. In kind it is cell-based. The procedure, abridged: as §1
Experiment [16] has as its target Neuropeptide Y receptor type 4 (Mus musculus). The experiment is described as follows: Allosteric antagonist activity at NPY4R in mouse descending colon mucosa assessed as reduction in rPP-induced ion transport by electrophysiology.
Experiment [17] concerns the target T3, Neuropeptide Y receptor type 1 (Mus musculus) (UniProt Q04573).
T3 sequence (whole entry): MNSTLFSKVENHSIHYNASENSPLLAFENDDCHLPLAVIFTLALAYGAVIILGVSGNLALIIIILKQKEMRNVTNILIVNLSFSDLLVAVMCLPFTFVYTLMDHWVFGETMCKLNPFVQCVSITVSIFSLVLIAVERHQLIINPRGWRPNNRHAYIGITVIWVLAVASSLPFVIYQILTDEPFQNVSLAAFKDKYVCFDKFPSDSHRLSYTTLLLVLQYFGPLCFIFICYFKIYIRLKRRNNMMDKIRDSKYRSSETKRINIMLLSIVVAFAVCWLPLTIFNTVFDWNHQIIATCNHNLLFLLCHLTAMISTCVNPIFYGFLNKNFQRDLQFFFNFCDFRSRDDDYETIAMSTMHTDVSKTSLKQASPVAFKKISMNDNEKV
Description: Allosteric antagonist activity at NPY1R in mouse descending colon mucosa assessed as reduction in PYY-induced ion transport at 30 uM by electrophysiology.

Experiment [18] addresses T4, Neuropeptide Y receptor type 2 (Mus musculus) (UniProt P97295).
T4 sequence (whole entry): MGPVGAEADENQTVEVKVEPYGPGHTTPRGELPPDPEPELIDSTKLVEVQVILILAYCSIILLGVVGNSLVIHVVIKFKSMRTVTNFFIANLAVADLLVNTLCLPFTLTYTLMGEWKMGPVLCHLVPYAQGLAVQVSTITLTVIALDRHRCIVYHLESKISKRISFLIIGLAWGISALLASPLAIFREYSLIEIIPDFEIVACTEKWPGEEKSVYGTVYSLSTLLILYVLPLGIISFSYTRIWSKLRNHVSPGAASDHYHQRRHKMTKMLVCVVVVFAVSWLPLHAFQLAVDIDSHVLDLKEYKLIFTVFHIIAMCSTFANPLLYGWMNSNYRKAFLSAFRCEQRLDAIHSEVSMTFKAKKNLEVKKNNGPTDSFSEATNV
Description: Allosteric antagonist activity at NPY2R in mouse descending colon mucosa assessed as reduction in PYY-induced ion transport at 30 uM by electrophysiology.

The target in experiment [19] is T3, Neuropeptide Y receptor type 1 (Mus musculus). Description: Allosteric antagonist activity at NPY1R in mouse descending colon mucosa assessed as reduction in PYY-induced ion transport at 0.3 to 30 uM by electrophysiology. The following applies: dose 0.3-30 µM.
The target of experiment [20] is T4, Neuropeptide Y receptor type 2 (Mus musculus). The experiment is described as follows: Allosteric antagonist activity at NPY2R in mouse descending colon mucosa assessed as reduction in PYY-induced ion transport at 0.3 to 30 uM by electrophysiology. As to conditions: dose 0.3-30 µM.

This is an account of results in ChEMBL document CHEMBL4732214, “Highly Selective Y Receptor Antagonist Binds in an Allosteric Binding Pocket” (J Med Chem, 2021).

Calls of active or inactive are those of the source. The rule behind the calls is not given here.

A word on the Kb: it is the equilibrium dissociation constant of an antagonist, usually derived from a functional assay. What is called pKb is the negative decadic logarithm of the Kb, by convention in mol/L. As a reminder, the IC50 is the concentration that inhibits the measured activity by half. As for `CS(=O)(=O)N1CCCC[C@H]1C(=O)Nc1nc2cc3c(cc2s1)OCCO3`, in experiment [1], the Kb was 380 nM. The inhibition entry in experiment [1] and in experiment [16] (filed as allosteric antagonist) was “Dose-dependent effect” in each case. Also, the pKb in [1] stood at 6.4. For the same compound, the IC50 in experiment [2] is 2700 nM; in experiment [16] it was 3.8 µM. The inhibition result in [3] was “Active”. Moreover, the inhibition entry in experiment [4], in [5], in experiment [6], in experiment [7], in [8] and in experiment [9] was “inactive” in each case. The inhibition entry in experiment [10], in experiment [11], in experiment [12], in [13], in experiment [14] and in experiment [15] was “inactive” each time. The inhibition result in experiment [17], in experiment [18], in experiment [19] and in [20] was “inactive” in each case.
